From PubChem BioAssay
PGC1a acetyl inh – modulators of PGC1a acetylation. inhibition, % at 15.6 µM. U2OS PGC1a acetylation, AlphaScreen anti-acetyl-lysine; with virally co-expressed GCN5 acetyltransferase. actives 0.17% (n = 350,000);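 active means every replicate shows inhibition of at least 40%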;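 further: 0% = neutral control wells and 100% = positive control wells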
SIRT5 block – sirtuin-5 (human) deacylase inhibition; Q9NXA8; Purified SirT5, succinyl-peptide AMC, trypsin-coupled fluorescence; inhibition, % at 15 µM; actives 1.1% (n = 330,000); AID 652115; in the data active means inhibition above about 15%
Target sequence (Q9NXA8 whole entry, looked up): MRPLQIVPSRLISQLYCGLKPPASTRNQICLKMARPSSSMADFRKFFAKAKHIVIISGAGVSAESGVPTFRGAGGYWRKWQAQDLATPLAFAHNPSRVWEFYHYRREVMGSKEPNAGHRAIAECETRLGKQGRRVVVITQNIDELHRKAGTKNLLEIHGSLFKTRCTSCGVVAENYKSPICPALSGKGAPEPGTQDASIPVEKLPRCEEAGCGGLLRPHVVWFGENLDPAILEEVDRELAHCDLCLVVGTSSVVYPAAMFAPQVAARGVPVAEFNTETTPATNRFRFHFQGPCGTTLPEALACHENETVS
C2C12 statin – suppression of simvastatin myotoxicity. AID 602340. actives 0.78% (n = 330,000). rescue of ATP level, % at 7.49 µM. C2C12 myotubes + simvastatin, ATP luminescence, 48 h; scaled: DMSO 0, geranylgeraniol control 100;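 active means mean ATP rescue above about 67%, or every replicate alone reaching that limit, limit read from the data, passing the limit was not always enough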;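 further: myotubes were challenged with 10 µM simvastatin during compound exposure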
DENV2 CPE rescue – protects cells from dengue virus 2 cytopathic effect; DENV2-infected cells, cytopathic effect rescue, plate reader; CPE inhibition, % at 9.99 µM; actives 1.7% (n = 350,000); AID 651640; in the data active means CPE inhibition above about 20%, passing the limit was not always enough; tested in BHK-21 cells;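 further: 0% = median of neutral control wells and 100% = median of positive control wells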
S100A4 inh HTS – S100A4-myosin IIA interaction inhibition. P26447. S100A4/TAMRA-MyoIIA peptide fluorescence polarization. inhibition, % at 10.7 µM. actives 0.14% (n = 360,000);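 active means mean inhibition of at least 70% across replicates, with every replicate also reaching that level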
Target sequence (P26447 whole entry, looked up): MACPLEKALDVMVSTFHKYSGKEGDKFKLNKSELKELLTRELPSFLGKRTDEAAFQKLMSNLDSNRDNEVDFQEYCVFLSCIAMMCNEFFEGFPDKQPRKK
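incubation = readout 5 min after mixing, signal stable up to 60 min | system = S100A4 monomer protein | buffer or medium = HEPES pH 7.2 with CaCl2, KCl, NaCl, DTT, Triton | benchmarks = neutral control DMSO, positive control TFP | also added = fluorescent myosin IIA peptide, 5 nM | compound dosing = one concentration per compound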
Starred values were filed as active, the others as inactive. Sampled rows, rich in hits. Any-hit rate of the full collection: about 2.9%.

Screening O=C(NCc1cccnc1)C1CC(=O)N(CCc2ccccc2)C1 (stereo unspecified) returned PGC1a acetyl inh 2, SIRT5 block -2, C2C12 statin 133*, DENV2 CPE rescue inconclusive and S100A4 inh HTS -1.
Screening COc1ccc(NC(=O)N[C@@H]2CC[C@H](CCn3cc(-c4ccccc4)nn3)O[C@@H]2CO)cc1 returned PGC1a acetyl inh 3, SIRT5 block -9, C2C12 statin 1, DENV2 CPE rescue -4 and S100A4 inh HTS -7.
C[C@H](CO)N1C[C@H](C)[C@@H](CN(C)S(=O)(=O)c2ccc(F)cc2)Oc2ccc(NC(=O)CCCCCC(=O)Nc3ccccc3N)cc2C1=O was read as PGC1a acetyl inh -2, DENV2 CPE rescue 26* and S100A4 inh HTS 4.
`C[C@H](CO)N1C[C@H](C)[C@@H](CN(C)S(=O)(=O)c2cn(C)cn2)Oc2ccc(NC(=O)Nc3cccc4ccccc34)cc2C1=O` gave PGC1a acetyl inh -2, SIRT5 block -1, C2C12 statin 31, DENV2 CPE rescue 2 and S100A4 inh HTS 6.
For O=C(C[C@@H]1CC[C@@H]2[C@H](COC[C@@H](O)CN2C(=O)Cc2ccccc2)O1)NC1CCC1 the results were PGC1a acetyl inh 4, SIRT5 block 3, C2C12 statin 1, DENV2 CPE rescue 4 and S100A4 inh HTS 51.
`Cc1ccc(CNC(=O)CSc2nc3ccccc3c(=O)n2CC2CCCO2)cc1` (stereo unspecified) gave PGC1a acetyl inh -2, SIRT5 block -5, C2C12 statin -2, DENV2 CPE rescue -5 and S100A4 inh HTS -10.
`CCNC(=S)NNC(=O)CCc1nc2cc(Cl)ccc2n(Cc2ccccc2)c1=O` gave PGC1a acetyl inh 34, SIRT5 block 3, C2C12 statin 18, DENV2 CPE rescue -4 and S100A4 inh HTS 5.
`CO[C@@H]1CN(C)C(=O)c2ccc(NC(=O)Nc3cc(F)ccc3F)cc2OC[C@@H](C)NC[C@H]1C` gave PGC1a acetyl inh -2, SIRT5 block 5, C2C12 statin -99, DENV2 CPE rescue -4 and S100A4 inh HTS -5.
Screening C[C@H](CO)N1C[C@H](C)[C@@H](CN(C)C(=O)c2ccccc2)OCCCC[C@H](C)Oc2ccc(N(C)C)cc2C1=O returned PGC1a acetyl inh 0 and C2C12 statin 7.
Screening O=C(CCN1CCCCC1)NCC[C@H]1CC[C@@H](NC(=O)C2CCCCC2)[C@@H](CO)O1 returned PGC1a acetyl inh -8, SIRT5 block -4, DENV2 CPE rescue -1 and S100A4 inh HTS 4.
C[C@H](CO)N1C[C@H](C)[C@@H](CN(C)Cc2ccccc2)Oc2ccc(NC(=O)C3CCCCC3)cc2CC1=O was read as PGC1a acetyl inh 0, SIRT5 block 0, C2C12 statin 32, DENV2 CPE rescue 38* and S100A4 inh HTS -26.
CCCN(C)C[C@@H]1Oc2cc(-c3ccccc3OC)ccc2S(=O)(=O)N([C@H](C)CO)C[C@@H]1C was read as PGC1a acetyl inh -21, SIRT5 block 32*, C2C12 statin -4, DENV2 CPE rescue 5 and S100A4 inh HTS 2.
For COc1cccc(C#Cc2ccc3c(c2)O[C@H](CN(C)C(=O)c2ccccn2)[C@H](C)CN([C@@H](C)CO)S3(=O)=O)c1 the results were PGC1a acetyl inh 6, C2C12 statin 56 and DENV2 CPE rescue 1.
Screening COc1ccc(-c2noc(CCCOc3ccc(Cl)cc3Cl)n2)cc1 returned PGC1a acetyl inh 7 and C2C12 statin 109*.
Screening CC(C)CC#Cc1ccc2c(c1)O[C@@H](CN(C)C(=O)C1CCCCC1)[C@@H](C)CN([C@@H](C)CO)S2(=O)=O returned PGC1a acetyl inh 12, SIRT5 block 1, C2C12 statin 3, DENV2 CPE rescue -4 and S100A4 inh HTS 8.
For COc1ccccc1S(=O)(=O)N1CCN(S(=O)(=O)c2ccccc2C#N)CC1 the results were SIRT5 block 91*, C2C12 statin -3, DENV2 CPE rescue -1 and S100A4 inh HTS -1.
CC(=O)N(C)C[C@H]1[C@H](c2ccccc2)[C@@H](CO)N1C(=O)C1CC1 was read as PGC1a acetyl inh 4, SIRT5 block -1, C2C12 statin -11, DENV2 CPE rescue -12 and S100A4 inh HTS 4.
Screening CC(C)(O)C#Cc1ccc([C@@H]2[C@H](CO)N3CCCCN(S(C)(=O)=O)C[C@@H]23)cc1 returned PGC1a acetyl inh 3, SIRT5 block 1, C2C12 statin 10, DENV2 CPE rescue 37* and S100A4 inh HTS 4.
Screening COC(=O)C1=C(C)N(Cc2ccccc2C(F)(F)F)C(=NCc2ccccc2)NC1c1ccc(C(F)(F)F)cc1 (stereo unspecified) returned SIRT5 block -1, DENV2 CPE rescue 0 and S100A4 inh HTS -11.
For N#C[C@H]1[C@H](c2ccccc2-c2ccccc2)[C@@H](CO)N1C(=O)Cc1cccnc1 the results were PGC1a acetyl inh -3, SIRT5 block -1, DENV2 CPE rescue 35* and S100A4 inh HTS 0.
`COc1ccccc1C(=O)N=Nc1c(O)[nH]c2ccc([N+](=O)[O-])cc12` gave SIRT5 block 3, DENV2 CPE rescue 14 and S100A4 inh HTS -18.
COc1ccc(C(NC(=O)C2CCN(CCc3ccccc3)CC2)c2ccccn2)cc1 (stereo unspecified) was read as PGC1a acetyl inh -29, SIRT5 block 15*, C2C12 statin 8, DENV2 CPE rescue 2 and S100A4 inh HTS -7.
For COc1ccc2c3c([nH]c2c1)[C@H](CO)N(C(C)=O)CC31CN(C(=O)Nc2ccc(F)cc2)C1 the results were SIRT5 block -1, DENV2 CPE rescue 3 and S100A4 inh HTS 0.
C[C@@H]1CN([C@@H](C)CO)C(=O)c2cc(-c3cccc(C#N)c3)cnc2O[C@@H]1CN(C)Cc1cccnc1 was read as PGC1a acetyl inh 4, SIRT5 block 3, C2C12 statin -4, DENV2 CPE rescue -2 and S100A4 inh HTS 4.
For CCCC#Cc1ccc2c(c1)O[C@@H](CN(C)C(=O)Nc1ccccc1F)[C@@H](C)CN([C@H](C)CO)S2(=O)=O the results were PGC1a acetyl inh -1, SIRT5 block 3, C2C12 statin 23, DENV2 CPE rescue 2 and S100A4 inh HTS -1.
Cc1noc(C)c1NC(=O)N(C)C[C@H]1Oc2c(NS(=O)(=O)c3cccs3)cccc2C(=O)N([C@H](C)CO)C[C@H]1C was read as PGC1a acetyl inh -1, SIRT5 block -5, C2C12 statin 17, DENV2 CPE rescue inconclusive and S100A4 inh HTS -14.
N#C[C@@H]1[C@@H](c2ccc(-c3ccccc3)cc2)[C@@H](CO)N1C(=O)Cc1ccncc1 was read as PGC1a acetyl inh 63*, SIRT5 block 0, C2C12 statin -10, DENV2 CPE rescue -7 and S100A4 inh HTS -19.
For CC[C@]12c3[nH]c4cc(CCC(=O)N(C)C)ccc4c3CCN1C(=O)[C@@H](CC(=O)NCc1ccco1)C[C@@H]2C(=O)N1CCN(C(=O)C2CC2)CC1 the results were SIRT5 block -4, C2C12 statin 0, DENV2 CPE rescue 25* and S100A4 inh HTS 0.
Screening c1ccc2c(c1)CNC1(CCCCC1)C2 returned PGC1a acetyl inh -3 and C2C12 statin 107*.
For COc1ccc(NS(=O)(=O)c2cccc(C(=O)N3CCCC(C)C3)c2)cc1 (stereo unspecified) the results were PGC1a acetyl inh -5, SIRT5 block 19*, C2C12 statin 16, DENV2 CPE rescue -1 and S100A4 inh HTS -4.
